Calls of active or inactive are those of the source. The rule behind the calls is not given here.
Tests used:
[1] = molecular target: T1, DNA topoisomerase 1 (Homo sapiens) (UniProt P11387); test: Inhibition of Top1 assessed as suppression of supercoiled pBR322 DNA relaxation measuring appearance of short DNA fragments at 100 uM incubated for 15 mins by electrophoresis method
T1 sequence (whole entry): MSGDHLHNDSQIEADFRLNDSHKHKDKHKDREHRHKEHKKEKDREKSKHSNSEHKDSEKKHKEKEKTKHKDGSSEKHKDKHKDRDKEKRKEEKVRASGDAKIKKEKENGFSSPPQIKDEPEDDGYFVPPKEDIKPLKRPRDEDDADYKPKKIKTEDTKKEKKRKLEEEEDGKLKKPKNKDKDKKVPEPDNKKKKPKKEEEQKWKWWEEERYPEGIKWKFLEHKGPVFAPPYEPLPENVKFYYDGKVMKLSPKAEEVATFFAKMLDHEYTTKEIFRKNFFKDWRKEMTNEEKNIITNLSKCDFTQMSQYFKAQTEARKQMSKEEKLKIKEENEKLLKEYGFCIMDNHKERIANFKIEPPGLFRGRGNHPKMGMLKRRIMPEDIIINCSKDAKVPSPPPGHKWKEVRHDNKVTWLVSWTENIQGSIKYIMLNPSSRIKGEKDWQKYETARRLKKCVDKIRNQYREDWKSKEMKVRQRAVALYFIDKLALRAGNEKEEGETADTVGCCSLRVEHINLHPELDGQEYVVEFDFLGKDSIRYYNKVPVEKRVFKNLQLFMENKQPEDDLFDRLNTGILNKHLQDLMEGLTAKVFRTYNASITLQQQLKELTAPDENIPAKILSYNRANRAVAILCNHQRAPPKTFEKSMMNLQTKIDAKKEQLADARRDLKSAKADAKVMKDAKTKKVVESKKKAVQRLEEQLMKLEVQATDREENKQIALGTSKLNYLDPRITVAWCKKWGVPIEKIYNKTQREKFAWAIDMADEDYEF

U2OS = test: Cytotoxicity against human U2OS cells incubated for 72 hrs by MTT assay; type: functional
How it was run: (§1)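 MTT assay. Cells seeded at 5 × 10³/well and grown 24 h at 37 °C, 5% CO₂. Compounds added at several concentrations in triplicate wells, with 0.1% DMSO control, for 72 h. MTT then added for 4 h, formazan dissolved in DMSO, and absorbance read at 570 nm. GI₅₀ by Logit method; three experiments.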

HL-60 = test: Cytotoxicity against human HL60 cells incubated for 72 hrs by MTT assay; type: functional; conditions: HL-60, 72 h; how it was run: as §1
A549 [2] = test: Antitumor activity against human A549 cells xenografted in BALB/C nude mouse assessed as tumor growth inhibition at 1 mg/kg, ip for 13 days measured on 30 to 33 days post implantation; type: functional, organism-based; design: dose 1 mg/kg
How it was run: (§2)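 Cells implanted subcutaneously in right axilla of nude mice; dosing began at tumor volume about 100−300 mm³ (day 17). Randomized, six mice per treatment group and eight controls; ip injection. Tumor volume by caliper, TV = 1/2 × a × b², with body weight every 4 days. Mice sacrificed day 30−33 and tumors removed. Mean SEM, Student's t test versus control.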

HepG2 = test: Cytotoxicity against human HepG2 cells incubated for 72 hrs by MTT assay; type: functional; conditions: HepG2, 72 h; how it was run: as §1
[3] = molecular target: DNA topoisomerase 2-alpha (Homo sapiens) (UniProt P11388); test: Inhibition of human Top2alpha assessed as suppression of supercoiled pBR322 DNA relaxation at 50 uM incubated for 30 mins by electrophoresis method
Sequence of DNA topoisomerase 2-alpha (Homo sapiens) (P11388 whole entry): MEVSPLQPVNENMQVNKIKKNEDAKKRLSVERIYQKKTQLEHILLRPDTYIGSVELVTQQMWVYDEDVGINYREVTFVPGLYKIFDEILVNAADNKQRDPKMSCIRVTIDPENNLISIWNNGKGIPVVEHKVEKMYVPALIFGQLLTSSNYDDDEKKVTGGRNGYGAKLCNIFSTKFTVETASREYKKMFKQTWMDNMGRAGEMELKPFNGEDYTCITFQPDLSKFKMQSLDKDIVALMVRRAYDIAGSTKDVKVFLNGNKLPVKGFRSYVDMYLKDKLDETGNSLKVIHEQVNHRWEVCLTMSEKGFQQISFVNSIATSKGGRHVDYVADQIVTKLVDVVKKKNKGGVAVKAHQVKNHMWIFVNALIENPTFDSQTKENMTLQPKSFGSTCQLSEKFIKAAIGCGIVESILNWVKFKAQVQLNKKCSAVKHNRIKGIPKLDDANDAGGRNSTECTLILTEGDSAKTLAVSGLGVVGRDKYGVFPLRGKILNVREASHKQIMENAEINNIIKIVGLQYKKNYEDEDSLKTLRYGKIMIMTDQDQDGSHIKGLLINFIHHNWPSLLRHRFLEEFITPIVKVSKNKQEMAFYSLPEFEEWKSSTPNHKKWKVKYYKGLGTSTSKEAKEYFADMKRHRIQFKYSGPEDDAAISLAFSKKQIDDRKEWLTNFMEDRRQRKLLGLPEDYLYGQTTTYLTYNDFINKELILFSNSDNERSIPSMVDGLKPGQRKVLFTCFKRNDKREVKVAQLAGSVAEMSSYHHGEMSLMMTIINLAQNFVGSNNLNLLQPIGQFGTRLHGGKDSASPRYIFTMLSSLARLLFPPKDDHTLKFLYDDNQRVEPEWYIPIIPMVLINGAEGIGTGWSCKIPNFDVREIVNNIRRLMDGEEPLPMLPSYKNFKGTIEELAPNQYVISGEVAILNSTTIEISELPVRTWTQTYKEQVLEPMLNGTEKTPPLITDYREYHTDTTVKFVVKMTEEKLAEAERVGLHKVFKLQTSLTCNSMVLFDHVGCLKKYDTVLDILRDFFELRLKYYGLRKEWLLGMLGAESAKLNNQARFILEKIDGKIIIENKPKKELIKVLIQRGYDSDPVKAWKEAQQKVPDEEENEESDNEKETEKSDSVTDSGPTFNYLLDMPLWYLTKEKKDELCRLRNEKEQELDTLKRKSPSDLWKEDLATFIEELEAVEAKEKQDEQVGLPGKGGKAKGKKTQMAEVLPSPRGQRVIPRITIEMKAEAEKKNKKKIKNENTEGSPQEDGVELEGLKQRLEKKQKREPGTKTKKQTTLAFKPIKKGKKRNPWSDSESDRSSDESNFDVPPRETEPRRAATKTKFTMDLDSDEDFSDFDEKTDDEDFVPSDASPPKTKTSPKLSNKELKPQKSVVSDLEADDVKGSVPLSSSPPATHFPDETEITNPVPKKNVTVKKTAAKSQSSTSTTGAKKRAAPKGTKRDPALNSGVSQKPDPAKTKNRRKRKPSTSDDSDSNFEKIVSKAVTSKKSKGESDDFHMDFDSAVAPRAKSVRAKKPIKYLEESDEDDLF

MDA-MB-435 = test: Cytotoxicity against human MDA-MB-435 cells incubated for 72 hrs by MTT assay; type: functional; conditions: MDA-MB-435, 72 h; how it was run: as §1
A549 [4] = test: Cytotoxicity against human A549 cells incubated for 72 hrs by MTT assay; type: functional; conditions: A549, 72 h; how it was run: as §1
Mus musculus = test: Toxicity in BALB/C nude mouse xenografted with human A549 cells assessed as reduction in body weight at 1 mg/kg, ip for 13 days measured on 30 to 33 days post implantation; type: organism-based; design: dose 1 mg/kg, route intraperitoneal; conditions: in vivo; how it was run: as §2
HCT-116 = test: Cytotoxicity against human HCT116 cells incubated for 72 hrs by MTT assay; type: functional; conditions: HCT-116, 72 h; how it was run: as §1
PANC-1 = test: Cytotoxicity against human PANC1 cells incubated for 72 hrs by MTT assay; type: functional; conditions: PANC-1, 72 h; how it was run: as §1
[5] = molecular target: DNA topoisomerase 2-alpha (Homo sapiens) (UniProt P11388); test: Inhibition of human Top2alpha assessed as suppression of supercoiled pBR322 DNA relaxation at 50 uM incubated for 30 mins in presence of excess ATP level by electrophoresis method
PC-3 = test: Cytotoxicity against human PC3 cells incubated for 72 hrs by MTT assay; type: functional; conditions: PC-3, 72 h; how it was run: as §1
SAOS-2 = test: Cytotoxicity against human Saos2 cells incubated for 72 hrs by MTT assay; type: functional; conditions: SAOS-2, 72 h; how it was run: as §1
[6] = Toxicity in mouse; type: organism-based; conditions: in vivo
Nucleic Acid = test: Induction of DNA intercalation in Escherichia coli pBR322 DNA assessed as induction of supercoiled DNA at 1 ug/ml incubated for 15 mins by electrophoresis based Top1 unwinding assay; type: nucleic-acid assay
How it was run: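 pBR322 plasmid (0.25 μg) preincubated with 100 μM compound or 1 μg/mL ethidium bromide, 37 °C, 15 min, in Top1 buffer (35 mM Tris-HCl pH 8.0, 72 mM KCl, 5 mM MgCl2, 5 mM DTT, 5 mM spermidine, 0.1% BSA). 5 U Top1 then added for 60 min at 37 °C. Stopped with SDS and proteinase K (50 °C, 20 min), phenol/chloroform extracted, agarose gel.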

[7] = molecular target: T1, DNA topoisomerase 1 (Homo sapiens); test: Inhibition of Top1 assessed as suppression of supercoiled pBR322 DNA relaxation measuring appearance of short DNA fragments at 500 uM incubated for 15 mins by electrophoresis method

In the case of `CN1c2ccc(F)cc2C(=O)N2CCc3c([nH]c4ccccc34)C21` (stereo unspecified), the inhibition [1] is reported as “Active”, the GI50 (U2OS) is reported as 129 µM and the GI50 (HL-60) is reported as under 0.003 µM. For the same compound, the TGI (A549 [2]) was “Active”, the GI50 (HepG2) was 188 µM and the inhibition [3] was “Active”. The GI50 (MDA-MB-435) was under 0.003 µM, the GI50 (A549 [4]) was under 0.003 µM and the Activity (Mus musculus) was “Non-toxic”. For the same compound, the GI50 (HCT-116) was under 0.003 µM, the GI50 (PANC-1) was 1.7 µM and the inhibition [5] was “inactive”. For the same compound, the GI50 (PC-3) was 34.2 µM and the GI50 (SAOS-2) was 205 µM.
For `CN1c2ccccc2C(=O)N2CCc3c([nH]c4ccccc34)[C@H]21` [EVODIAMINE], the LD50 [6] was 77.8 mg/kg.
With `CC[n+]1c(-c2ccccc2)c2cc(N)ccc2c2ccc(N)cc21` the Activity (Nucleic Acid) was “Active”.
With `CN1c2ccccc2C(=O)N2CCc3c([nH]c4ccccc34)[C@@H]21` [EVODIAMINE] the inhibition [1] was “inactive”, the GI50 (MDA-MB-435) was 20.2 µM and the GI50 (A549 [4]) was 100 µM. For the same compound, the GI50 (HCT-116) was 100 µM and the inhibition [7] was “Active”.
